These results are taken from ChEMBL document CHEMBL3351507, “11H-Pyrido[3',2':4,5]pyrrolo[3,2-c]cinnoline and pyrido[3',2':4,5]pyrrolo[1,2-c][1,2,3]benzotriazine: two new ring systems with antitumor activity” (2014).

The source made the active and inactive calls. The rule behind the calls is not given here.

The subject of one assay is SK-MEL-28. In words: Cytotoxicity against human SK-MEL-28 cells assessed as growth inhibition after 72 hrs by MTT assay. It is filed as functional. The conditions noted are these: SK-MEL-28, 72 h. Summed up:
(§1)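 NCI 60-cell-line panel screen. Compounds were tested at 5 concentrations in 10-fold dilution (10^-4 to 10^-8 M) across the full panel. GI50 was taken as the molar concentration giving 50% inhibition of net cell growth.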
(In general: Formazan colour is commonly taken as a measure of viable cells.)

The next assay has as its system Jurkat. In words: Cell cycle arrest in human Jurkat cells assessed as accumulation at S phase at 0.25 uM after 24 hrs by propidium iodide staining-based flow cytometry (reference value: 15.5%). The assay is classed as functional. Background: Flow cytometry measures light scatter and fluorescence of single cells or particles in a stream.
The subject of assay [1] is LoVo. As to the kind of experiment: Anticlonogenic activity against human LoVo cells assessed as inhibition of colony formation of cells at 2.5 to 5 uM incubated for 24 hrs followed by compound washout measured after 1 to 2 weeks by crystal violet staining-based assay. It is filed as functional, cell-based.
The nature of assay [2]: Cytotoxicity against human Hs578T cells assessed as growth inhibition after 72 hrs by MTT assay. It is filed as functional. The following applies: Hs-578T.
Another assay has as its system HT-29. As to the kind of experiment: Cytotoxicity against human HT-29 cells assessed as growth inhibition after 72 hrs by MTT assay. The assay is classed as functional. The following applies: HT-29, 72 h.
A short description of assay [3]: Cytotoxicity against human OVCAR8 cells assessed as growth inhibition after 72 hrs by MTT assay. The assay is classed as functional. The conditions noted are these: OVCAR-8, 72 h. The method, boiled down:
as §1

In assay [4] the test system is LoVo. In words: Anticlonogenic activity against human LoVo cells assessed as inhibition of colony formation of cells incubated for 24 hrs followed by compound washout measured after 1 to 2 weeks by crystal violet staining-based assay. The assay is classed as functional, cell-based. Summed up:
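LoVo cells were plated at 1000 per well in six-well plates and exposed to compound at different concentrations for 24 h. Medium was then replaced, with fresh medium every 2–3 days, until colonies formed (1–2 weeks). Colony number is given as a percentage of untreated cells (100%), as mean ± SEM of 3 independent experiments.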

Another assay deals with SF-268. In words: Cytotoxicity against human SF268 cells assessed as growth inhibition after 72 hrs by MTT assay. It is filed as functional. The following applies: SF-268, 72 h. The method, boiled down: as §1
The subject of a further assay is CCRF-CEM. In words: Cytotoxicity against human CCRF-CEM cells assessed as growth inhibition after 72 hrs by MTT assay. It is filed as functional.
Assay [5] has as its system LoVo. In words: Anticlonogenic activity against human LoVo cells assessed as inhibition of colony formation of cells at 0.625 to 10 uM incubated for 24 hrs followed by compound washout measured after 1 to 2 weeks by crystal violet staining-based assay. The assay is classed as functional, cell-based.

`COc1ccc2c(c1)nnc1c3cccnc3[nH]c21`: the concentration for 50% growth inhibition (GI50) (as a rule, the concentration at which growth is held to half of that of the control) in the assay on SK-MEL-28 was determined as 11800 nM; in assay [2], 3470 nM; in the assay on HT-29 it was 750 nM; in assay [3] it was 620 nM; in the assay on SF-268, 730 nM. In the assay with Jurkat, the Activity is given as 24.1%. In the assay with LoVo [1], the inhibition result is “Active”. In addition, the inhibition entry in the assay with LoVo [4] was “Dose-dependent effect”.

As to `O=Nc1c2cccnc2n2nnc3ccc(Cl)cc3c12`, the GI50 in the assay with SK-MEL-28 was 1060 nM; with CCRF-CEM it was 23 nM; in [2], 1050 nM; in the assay with HT-29 it was 910 nM; in assay [3], 1800 nM; with SF-268, 1210 nM.

`COc1cc2nnn3c4ncccc4c(N=O)c3c2cc1OC`: the GI50 with SK-MEL-28 was 9100 nM; in the assay with CCRF-CEM it was < 10 nM; in assay [2], 6800 nM; in the assay with HT-29, 790 nM; in [3], 820 nM; in the assay on SF-268, 490 nM. The Activity with Jurkat was 15.4%. Moreover, the inhibition entry with LoVo [1] is “Active”. For the same molecule, the inhibition entry in the assay with LoVo [4] is “Dose-dependent effect”.

`COc1cc2nnc3c4cccnc4[nH]c3c2cc1OC`: the 50% growth inhibitory concentration (GI50) in the assay on SK-MEL-28 came out at 4490 nM; in [2] it was 3700 nM; in the assay on HT-29, 1340 nM; in assay [3], 1250 nM; in the assay with SF-268, 540 nM.

Take `COc1ccc2c(c1)nnn1c3ncccc3c(N=O)c21`: the GI50 stood at 3480 nM in the assay on SK-MEL-28; 1170 nM in [2]; 620 nM in the assay on HT-29; 3900 nM in assay [3]; 470 nM with SF-268. Moreover, the Activity in the assay on Jurkat turned out to be 25.1%. Moreover, the inhibition entry in the assay on LoVo [5] was “Active”. For the same molecule, the inhibition entry in the assay with LoVo [4] was “Dose-dependent effect”.
